# The source made the active and inactive calls. The calls are words filed in the database; no cut-off is given here.
# Legend:
# MCF7 = assay: Cytotoxicity against human MCF7 cells after 48 hrs by MTT assay; assay type: functional, cell-based; details: MCF7, 48 h
# Method in brief: (§1)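 Cells grown with 10% FBS, 1% L-glutamine and antibiotics at 37 °C, 5% CO₂. Seeded at 1 × 10⁵ cells/mL and incubated 24 h. Compounds added from DMSO stocks, final DMSO <1%, for 48 h. MTT (2.5 mg/mL) added for 2 h, then OD read at 490 nm. IC50 (50% reduction in OD versus untreated) taken from dose–response curves; three independent determinations.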
# HeLa = assay: Cytotoxicity against human HeLa cells after 48 hrs by MTT assay; assay type: functional, cell-based; method in brief: as §1
# [1] = Cytotoxicity against […] cells after 48 hrs by MTT assay; assay type: functional, cell-based; details: Mus musculus, Ehrlich; method in brief: as §1
# [2] = Antitumor activity against […] cells xenografted in Swiss albino mouse assessed as mean survival time at 10 mg/kg, ip qd administered for 9 days measured after 14 days (reference value: 13.7+/- 0.4 days); assay type: functional, Ehrlich; details: route intraperitoneal
# Method in brief: (§2)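 Female Swiss albino mice, 8 weeks old and 20–25 g, received 0.2 mL of 2 × 10⁶ EAC cells/mouse i.p. on day 0. Daily dosing started 24 h later and ran 9 days; controls received sterile saline i.p. After day-14 sacrifice of five per group, mortality was recorded daily for 30 days. MST = (first + last death day)/2; %ILS = [(MST treated/MST control) − 1] × 100.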
# Mus musculus [3] = assay: Protective effect on haemopoietic system in Swiss albino mouse xenografted with […] cells assessed as change in monocytes count at 5 mg/kg, ip qd administered for 9 days measured after 14 days (reference value: 2.4 +/- 0.1 %); assay type: functional, Ehrlich; details: route intraperitoneal
# Method in brief: (§3)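 Swiss albino female mice (8 weeks, n = 10 per group) inoculated ip with EAC cells (0.2 mL of 2 × 10⁶ cells/mouse), then dosed daily for 9 days starting 24 h after inoculation. On day 14, hemoglobin, RBC, WBC and differential leukocyte counts were compared with uninoculated normal and EAC control groups; mean ± SEM.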
# Mus musculus [4] = assay: Toxicity in Swiss albino mouse xenografted with […] cells assessed as change in body weight at 10 mg/kg, ip qd administered for 9 days measured after 14 days (reference value: 12.2 +/- 0.8 g); assay type: organism-based, Ehrlich; design: dose 10 mg/kg, route intraperitoneal; details: in vivo, 336 h
# Mus musculus [5] = assay: Protective effect on haemopoietic system in Swiss albino mouse xenografted with […] cells assessed as change in lymphocytes count at 5 mg/kg, ip qd administered for 9 days measured after 14 days (reference value: 23 +/- 0.6 %); assay type: functional, Ehrlich; details: route intraperitoneal; method in brief: as §3
# Mus musculus [6] = assay: Toxicity in Swiss albino mouse xenografted with human EAC cells assessed as change in body weight at 5 mg/kg, ip qd administered for 9 days measured after 14 days (reference value: 12.2 +/- 0.8 g); assay type: organism-based, Ehrlich; design: dose 5 mg/kg, route intraperitoneal; details: in vivo, 336 h
# Mus musculus [7] = assay: Protective effect on haemopoietic system in Swiss albino mouse xenografted with […] cells assessed as change in neutrophils count at 5 mg/kg, ip qd administered for 9 days measured after 14 days (reference value: 73 +/- 1.3 %); assay type: functional, Ehrlich; details: route intraperitoneal; method in brief: as §3
# [8] = Antitumor activity against […] cells xenografted in Swiss albino mouse assessed as packed cell volume at 5 mg/kg, ip qd administered for 9 days measured after 14 days (reference value: 2.8 +/- 0.5 ml); assay type: functional, Ehrlich; details: route intraperitoneal
# Ehrlich [9] = assay: Antitumor activity against […] cells xenografted in Swiss albino mouse assessed as viable tumor cell count at 10 mg/kg, ip qd administered for 9 days measured after 14 days by trypan blue assay; assay type: functional, organism-based; design: dose 10 mg/kg
# [10] = Antitumor activity against […] cells xenografted in Swiss albino mouse assessed as packed cell volume at 10 mg/kg, ip qd administered for 9 days measured after 14 days (reference value: 2.8 +/- 0.5 ml); assay type: functional, Ehrlich; details: route intraperitoneal
# Mus musculus [11] = assay: Reduction in ascetic fluid volume in Swiss albino mouse xenografted with […] cells at 5 to 10 mg/kg, ip qd administered for 9 days measured after 14 days; assay type: functional, organism-based; details: Ehrlich
# [12] = Antitumor activity against […] cells xenografted in Swiss albino mouse assessed as increase in life span at 5 mg/kg, ip qd administered for 9 days; assay type: functional, Ehrlich; details: route intraperitoneal; method in brief: as §2
# Mus musculus [13] = assay: Protective effect on haemopoietic system in Swiss albino mouse xenografted with […] cells assessed as WBC count at 10 mg/kg, ip qd administered for 9 days measured after 14 days; assay type: functional, organism-based; design: dose 10 mg/kg; details: Ehrlich; method in brief: as §3
# [14] = Antitumor activity against […] cells xenografted in Swiss albino mouse assessed as change in tumor volume at 5 mg/kg, ip qd administered for 9 days measured after 14 days (reference value: 12.1 +/- 0.9 ml); assay type: functional, Ehrlich; details: route intraperitoneal
# Mus musculus [15] = assay: Protective effect on haemopoietic system in Swiss albino mouse xenografted with […] cells assessed as WBC count at 5 mg/kg, ip qd administered for 9 days measured after 14 days; assay type: functional, organism-based; design: dose 5 mg/kg; details: Ehrlich; method in brief: as §3
# Mus musculus [16] = assay: Protective effect on haemopoietic system in Swiss albino mouse xenografted with […] cells assessed as change in hemoglobin level at 10 mg/kg, ip qd administered for 9 days measured after 14 days (reference value: 5.8 +/- 0.7 g%); assay type: functional, Ehrlich; details: route intraperitoneal; method in brief: as §3
# [17] = Antitumor activity against […] cells xenografted in Swiss albino mouse assessed as increase in life span at 10 mg/kg, ip qd administered for 9 days; assay type: functional, Ehrlich; details: route intraperitoneal; method in brief: as §2
# [18] = Antitumor activity against […] cells xenografted in Swiss albino mouse assessed as mean survival time at 5 mg/kg, ip qd administered for 9 days measured after 14 days (reference value: 13.7+/- 0.4 days); assay type: functional, Ehrlich; details: route intraperitoneal; method in brief: as §2
# Mus musculus [19] = assay: Protective effect on haemopoietic system in Swiss albino mouse xenografted with […] cells assessed as change in lymphocytes count at 10 mg/kg, ip qd administered for 9 days measured after 14 days (reference value: 23 +/- 0.6 %); assay type: functional, Ehrlich; details: route intraperitoneal; method in brief: as §3
# Mus musculus [20] = assay: Protective effect on haemopoietic system in Swiss albino mouse xenografted with […] cells assessed as RBC count at 10 mg/kg, ip qd administered for 9 days measured after 14 days; assay type: functional, organism-based; design: dose 10 mg/kg; details: Ehrlich; method in brief: as §3
# Mus musculus [21] = assay: Protective effect on haemopoietic system in Swiss albino mouse xenografted with […] cells assessed as change in neutrophils count at 10 mg/kg, ip qd administered for 9 days measured after 14 days (reference value: 73 +/- 1.3 %); assay type: functional, Ehrlich; details: route intraperitoneal; method in brief: as §3
# Mus musculus [22] = assay: Protective effect on haemopoietic system in Swiss albino mouse xenografted with […] cells assessed as change in monocytes count at 10 mg/kg, ip qd administered for 9 days measured after 14 days (reference value: 2.4 +/- 0.1 %); assay type: functional, Ehrlich; details: route intraperitoneal; method in brief: as §3
# [23] = Antitumor activity against […] cells xenografted in Swiss albino mouse assessed as change in tumor volume at 10 mg/kg, ip qd administered for 9 days measured after 14 days (reference value: 12.1 +/- 0.9 ml); assay type: functional, Ehrlich; details: route intraperitoneal
# Mus musculus [24] = assay: Protective effect on haemopoietic system in Swiss albino mouse xenografted with […] cells assessed as RBC count at 5 mg/kg, ip qd administered for 9 days measured after 14 days; assay type: functional, organism-based; design: dose 5 mg/kg; details: Ehrlich; method in brief: as §3
# Mus musculus [25] = assay: Protective effect on haemopoietic system in Swiss albino mouse xenografted with […] cells assessed as change in hemoglobin level at 5 mg/kg, ip qd administered for 9 days measured after 14 days (reference value: 5.8 +/- 0.7 g%); assay type: functional, Ehrlich; details: route intraperitoneal; method in brief: as §3
# Ehrlich [26] = assay: Antitumor activity against […] cells xenografted in Swiss albino mouse assessed as viable tumor cell count at 5 mg/kg, ip qd administered for 9 days measured after 14 days by trypan blue assay; assay type: functional, organism-based; design: dose 5 mg/kg
smiles,measurement,setting,value
Cc1noc2c1N=C(c1ccccc1)CC(c1ccccc1)C2C(c1ccc(Cl)cc1)C1c2onc(C)c2N=C(c2ccccc2)CC1c1ccccc1 (centres undefined),IC50,MCF7,59 µg/mL
same,IC50,HeLa,55.9 µg/mL
same,IC50,[1],60.4 µg/mL
Cc1noc2c1N=C(c1ccccc1)CC(c1ccccc1)C2C(c1ccccc1)C1c2onc(C)c2N=C(c2ccccc2)CC1c1ccccc1 (centres undefined),IC50,MCF7,68.9 µg/mL
same,IC50,HeLa,68.7 µg/mL
same,IC50,[1],66.5 µg/mL
Cc1noc2c1N=C(c1ccc(Cl)cc1)CC(c1ccccc1)C2C(c1ccccc1)C1c2onc(C)c2N=C(c2ccc(Cl)cc2)CC1c1ccccc1 (centres undefined),IC50,MCF7,61.1 µg/mL
same,IC50,HeLa,60.2 µg/mL
same,IC50,[1],58.5 µg/mL
Cc1ccc(C(C2c3onc(C)c3N=C(c3ccccc3)CC2c2ccccc2)C2c3onc(C)c3N=C(c3ccccc3)CC2c2ccccc2)cc1 (centres undefined),IC50,MCF7,41.9 µg/mL
same,IC50,HeLa,38.4 µg/mL
same,IC50,[1],48.2 µg/mL
Cc1ccc(C2CC(c3ccccc3)=Nc3c(C)noc3C2C(c2ccccc2)C2c3onc(C)c3N=C(c3ccccc3)CC2c2ccc(C)cc2)cc1 (centres undefined),IC50,MCF7,50.1 µg/mL
same,IC50,HeLa,53.3 µg/mL
same,IC50,[1],51.6 µg/mL
Cc1noc2c1N=C(c1ccco1)CC(c1ccccc1)C2C(c1ccccc1)C1c2onc(C)c2N=C(c2ccco2)CC1c1ccccc1 (centres undefined),MSD,[2],18.3 days
same,Activity,Mus musculus [3],2.1%
same,Activity,Mus musculus [4],9.6 g
same,Activity,Mus musculus [5],29%
same,Activity,Mus musculus [6],10.6 g
same,Activity,Mus musculus [7],63%
same,IC50,MCF7,35.9 µg/mL
same,Activity,[8],2.1 mL
same,Activity,Ehrlich [9],Active
same,IC50,HeLa,32.7 µg/mL
same,Activity,[10],1.6 mL
same,Activity,Mus musculus [11],Active
same,Activity,[12],8.8%
same,Activity,Mus musculus [13],Active
same,Activity,[14],11 mL
same,Activity,Mus musculus [15],Active
same,IC50,[1],28.9 µg/mL
same,Activity,Mus musculus [16],7.4 g%
same,Activity,[17],33.6%
same,MSD,[18],14.9 days
same,Activity,Mus musculus [19],46%
same,Activity,Mus musculus [20],Active
same,Activity,Mus musculus [21],49%
same,Activity,Mus musculus [22],1.7%
same,Activity,[23],8.5 mL
same,Activity,Mus musculus [24],Active
same,Activity,Mus musculus [25],6 g%
Cc1noc2c1N=C(c1cccs1)CC(c1ccccc1)C2C(c1ccccc1)C1c2onc(C)c2N=C(c2cccs2)CC1c1ccccc1 (centres undefined),MSD,[2],23.8 days
same,Activity,Mus musculus [3],1.9%
same,Activity,Mus musculus [4],6.7 g
same,Activity,Mus musculus [5],35%
same,Activity,Mus musculus [6],8.3 g
same,Activity,Mus musculus [7],54%
same,IC50,MCF7,24.1 µg/mL
same,Activity,[8],1.8 mL
same,Activity,Ehrlich [9],Active
same,IC50,HeLa,28.5 µg/mL
same,Activity,[10],1.1 mL
same,Activity,Mus musculus [11],Active
same,Activity,[12],29.9%
same,Activity,Mus musculus [13],Active
same,Activity,[14],7.3 mL
same,Activity,Mus musculus [15],Active
same,IC50,[1],26.1 µg/mL
same,Activity,Mus musculus [16],8.5 g%
same,Activity,[17],73.7%
same,Activity,Ehrlich [26],Active
same,MSD,[18],17.8 days
same,Activity,Mus musculus [19],51%
same,Activity,Mus musculus [20],Active
same,Activity,Mus musculus [21],36%
same,Activity,Mus musculus [22],1.4%
same,Activity,[23],4.9 mL
same,Activity,Mus musculus [24],Active
same,Activity,Mus musculus [25],7.3 g%
COc1ccc(C2CC(c3ccccc3)=Nc3c(C)noc3C2C(c2ccccc2)C2c3onc(C)c3N=C(c3ccccc3)CC2c2ccc(OC)cc2)cc1 (centres undefined),IC50,MCF7,53.8 µg/mL
same,IC50,HeLa,45.6 µg/mL
same,IC50,[1],40.1 µg/mL
Cc1ccc(C2=Nc3c(C)noc3C(C(c3ccccc3)C3c4onc(C)c4N=C(c4ccc(C)cc4)CC3c3ccccc3)C(c3ccccc3)C2)cc1 (centres undefined),IC50,MCF7,55.9 µg/mL
same,IC50,HeLa,55.1 µg/mL
same,IC50,[1],50.1 µg/mL
COc1ccc(C(C2c3onc(C)c3N=C(c3ccccc3)CC2c2ccccc2)C2c3onc(C)c3N=C(c3ccccc3)CC2c2ccccc2)cc1 (centres undefined),IC50,MCF7,57.3 µg/mL
same,IC50,HeLa,65.9 µg/mL
same,IC50,[1],41.9 µg/mL
